Screening results: PubChem BioAssay, several laboratories
The list is not random: actives were taken first. Their share in the collection is about 1.8%.
AI-2 QS modul = modulators of Vibrio harveyi AI-2 quorum sensing system; AID 2094; hit rate 0.4% among 300,000; Vibrio harveyi JMH597 AI-2 luminescence/OD600 ratio, 9 h; hits give low values; strain lacks LuxN and CqsS sensors; 0 = neutral-control median; activity change, % at 7.5 µM; in the data active means activity change below about -75%, passing the limit was not always enough; inconclusive means no clear call, values can overlap the other calls;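 further: luminescence divided by OD600 gain over 9 h not by final OD600 alone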
LANA-H2B inh = blocks KSHV LANA binding to histone H2A/H2B. Q9QR71. cell-free LANA-H2A/H2B peptide, fluorescence polarization. inhibition, % (test concentration not listed). hit rate 0.6% among 320,000. AID 2629; in the data active means inhibition mostly above about 10%, no sharp cut-off; inactive means mostly below about 6.7%
HDAC3 inh = blocks human histone deacetylase 3; inhibition, % at 8.3 µM; AID 2718; hit rate 0.15% among 320,000; recombinant HDAC3, fluorogenic peptide/trypsin coupled, fluorescence; in the data active means inhibition above about 26%, passing the limit was not always enough; inconclusive means no clear call, values can overlap the other calls
ATG4B inh = blocks human ATG4B protease cleavage of LC3 substrate; ATG4B cleavage of LC3-PLA2, NBD-HPC fluorescence, 1 h; hit rate 0.51% among 340,000; inhibition, % at 8.33 µM; AID 504462; Q9Y4P1; in the data active means inhibition above about 40%
Target sequence (Q9Y4P1 whole entry, looked up): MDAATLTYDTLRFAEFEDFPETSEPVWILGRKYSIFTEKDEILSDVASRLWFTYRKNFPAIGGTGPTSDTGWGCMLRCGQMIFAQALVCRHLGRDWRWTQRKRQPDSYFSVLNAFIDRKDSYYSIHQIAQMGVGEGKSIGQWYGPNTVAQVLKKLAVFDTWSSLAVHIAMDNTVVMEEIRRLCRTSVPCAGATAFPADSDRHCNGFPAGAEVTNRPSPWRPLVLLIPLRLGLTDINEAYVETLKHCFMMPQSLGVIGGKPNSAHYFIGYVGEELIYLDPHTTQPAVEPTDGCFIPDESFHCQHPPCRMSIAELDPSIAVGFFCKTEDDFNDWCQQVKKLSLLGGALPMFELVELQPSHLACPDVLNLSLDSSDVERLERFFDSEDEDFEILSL
HKDC1 inh = blocks human hexokinase HKDC1 activity | Q2TB90 | recombinant HKDC1, G6PDH/diaphorase resazurin coupled fluorescence | inhibition, % at 20 µM | hit rate 0.16% among 340,000 | AID 493160;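 active means inhibition above about 35% when tested at 20 µM, limit read from the data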;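 further: plate controls were DMSO wells with enzyme for no effect and DMSO wells lacking enzyme for full effect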
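Test system: recombinant HKDC1 (HK5) hexokinase enzyme, produced in-house / Doses: 20 µM test compound, 1% DMSO / Timing: 90 min, room temperature / Detection: G6PDH/diaphorase-coupled fluorescence, 1 mM NADP, 100 µM resazurin, 525/613 nm / Control set: DMSO wells with and without enzyme mix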
A1 inh = inhibitors of the anti-apoptotic protein A1, read as caspase activation. MEF A1-2A-BIM cells, Caspase-Glo 3/7 luminescence, 3 h; percent of clofoctol response, vehicle zero. caspase activation, % (no concentration beside the values). hit rate 0.066% among 330,000. AID 2462;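 active means over half of replicate activation scores above 10%, or exactly half above 10 with the replicate mean above 10; inconclusive means replicate mean below 10 yet half the replicates above 10; inactive means over half of replicates below 10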
* marks the source's active call; other numbers are inactive results; ? = inconclusive; . = not tested or not shown; + = active, no number; ! = not confirmed by another sample.

SMILES | AI-2 QS modul | LANA-H2B inh | HDAC3 inh | ATG4B inh | HKDC1 inh | A1 inh
COc1ccc(N(CC(=O)N/N=C/c2cc(Br)c(C)o2)S(=O)(=O)c2ccc(NC(C)=O)cc2)cc1 | 30 | 25* | -4 | -15 | 17 | 0
CCCN1CC(O)=C(C#N)C1=O | 9 | 3 | -3 | 1 | -8 | 1
Cc1c(N=Cc2cc(Br)cc(Br)c2O)cccc1C(=O)O | 40 | -6 | 4 | 46* | 5 | 0
O=C(O/N=C(/c1ccccc1)c1ccncc1)c1ccc(F)cc1 | 5 | -3 | 31* | 2 | -7 | 0
CC[C@]12C(=O)N(C)C[C@H]([C@@H]3C(=O)N(Cc4ccccc4)C(=O)[C@@H]31)N2C(=O)c1ccc(C(C)(C)C)cc1 | . | . | . | -9 | -5 | .
O=C(c1cccn2c(=O)c3cc4ccccc4cc3nc12)N1CCN(c2ccccc2)CC1 | 10 | 13* | 1 | . | . | -1
CC(NC(=O)CCCCCCN1C(=O)c2ccccc2C1=O)c1ccc2c(c1)CCCC2 (stereo not given) | 6 | -5 | 1 | 1 | -1 | -1
CC(=O)N[C@@H](Cc1c[nH]c2ccccc12)C(=O)OCC(=O)Nc1cc(C)on1 | . | . | . | 3 | -5 | .
COc1ccc(C2C(O)C(c3c[nH]c4ccccc34)=NN2C(=O)CCl)cc1 (stereo not given) | -4 | 0 | -7 | -7 | 18 | 8.0*
CC(=O)c1ccc(COC(=O)c2cc3ccccc3oc2=O)cc1 | 16 | 11* | -7 | -4 | 1 | -1
Cc1oc2c(cc(NS(=O)(=O)c3ccc(C(C)C)cc3)c3ccccc32)c1C(=O)O | 35 | 26* | 4 | 7 | 17 | 0
COc1ccc(C(=O)NNC(=S)NC(=O)c2ccc(OC)cc2)cc1 | 37 | 1 | 8 | 2 | 0 | 1
Cc1ccc(C)c(OCCC(=O)OCC(=O)N2c3ccccc3NC(=O)C2(C)C)c1 | . | 12* | 6 | -4 | 1 | 0
O=C1c2ccccc2NC(c2ccc(O)cc2)N1c1ccccc1 (stereo not given) | 2 | -2 | 4 | 2 | -2 | -1
CC(C)n1c(O)c(/C=C2\C=NN=C2c2ccccc2)sc1=S | 2 | 12* | -2 | 0 | 3 | 0
C[N+]1=C(/C=C/Nc2ccccc2Cl)C(C)(C)c2ccccc21 | 19 | . | . | 9 | 13 | 0
Cc1c(C(=O)O)sc(S(=O)(=O)N2CCN(C(=O)CC(C)c3ccccc3)CC2)c1C(=O)O (stereo not given) | . | . | . | -1 | -4 | .
CCOC(=O)/C=C1/SCC(=O)N1CC(=O)Nc1ccccc1OC(F)F | . | . | . | 3 | -7 | .
CC1=NN(C(N)=S)C(=O)C1N=Nc1ccccc1C(=O)O (stereo not given) | 21 | 3 | 13 | 3 | -5 | 0
O=C(Nc1ccccc1O)c1ccc(C(=O)c2ccccc2)o1 | 10 | 3 | 48* | -10 | 2 | 0
O=C1OC(c2ccccc2)Sc2ccccc21 (stereo not given) | . | . | . | 48* | 13 | .
C#CCOCCOCCOCCNc1nc(N2CCN(C(=O)CCCCCCCCCCNC(=O)[C@H]([C@@H](C)CC)n3cc(CCCCN=C(N)N)nn3)CC2)nc(N2CCN(C(=O)CCCCCCCCCCNC(=O)[C@H](CO)n3cc(CCCCCN)nn3)CC2)n1 | . | -57 | 21 | 54* | 6 | 0
O=C(Cn1cncn1)N/N=C/c1cc([N+](=O)[O-])ccc1O | 25 | 4 | 14 | -7 | -14 | 0
CCc1cc2ccc(C)cc2nc1SCC(=O)c1ccc(NC(C)=O)cc1 | 6 | 0 | 68* | -23 | -3 | 1
COc1ccc(N2CCN(C(=O)[C@H](Cc3c[nH]c4ccccc34)NC(C)=O)CC2)cc1 | 19 | -3 | -6 | 4 | -13 | -1
SMILES | AI-2 QS modul | LANA-H2B inh | HDAC3 inh | ATG4B inh | HKDC1 inh | A1 inh
NC(=O)c1c(-c2ccccc2)oc2ccc(O)cc12 | 0 | 17* | 3 | 5 | 8 | -1
O=C(O)c1ccc2c(c1)C1C=CCC1C(c1ccncc1)N2 (stereo not given) | 8 | -4 | 1 | -1 | -2 | -1
O=c1nc(SCc2cccc(C(F)(F)F)c2)nc2ccccn12 | 4 | 17* | 2 | -8 | 3 | 0
CCOC(=O)NC1(C(F)(F)F)N=C(c2ccccc2)NC1=O (stereo not given) | 23 | 14* | -1 | 2 | 3 | 0
CSCCC(NC(=O)c1ccccc1)C(=O)OCC(=O)NCc1ccco1 (stereo not given) | . | -6 | -6 | -1 | -4 | 1
CCC(=O)NC(c1ccccc1OC)c1ccc2cccnc2c1O (stereo not given) | -30 | -8 | 6 | 8 | -21 | 0
CC1CN(c2nc3ccccn3c(=O)c2/C=C(\C#N)S(=O)(=O)c2ccccc2)CC(C)O1 (stereo not given) | 1 | -1 | -5 | -8 | 8 | 0
CN/C(=C/[N+](=O)[O-])NCCSCc1ccc(CN(C)C)o1 | 17 | 16*! | 2 | 2 | -6 | 1
CCN(CC(=O)Nc1c(F)cccc1F)C(=O)/C=C/c1ccc(C)cc1 | . | 8 | 2 | -7 | 5 | 12*
CC(=C\c1ccccc1)/C=C1/SC(=S)N(C(C(=O)O)C(C)C)C1=O (stereo not given) | -22 | . | . | 26 | 2 | .
CCC1(c2ccccc2)NC(=O)N(CC(=O)NC2(C#N)CCCCC2)C1=O (stereo not given) | 19 | -9 | -1 | 1 | -5 | 1
Cn1ccnc1SCC(=O)c1ccc(C#N)cc1 | 17 | 3 | 36* | 2 | -3 | 0
Cc1cc(C(=O)NCC(=O)Nc2c(C)cccc2C)c(C)o1 | 0 | 167* | -2 | -11 | -3 | 0
CC1Oc2ccccc2C=C1/C=N/Nc1ccc(C(=O)O)cc1 (stereo not given) | -92* | -2 | -1 | 2 | -3 | -8
O=C(CN(Cc1ccccc1)S(=O)(=O)c1ccc(Cl)cc1)NCC1CCCO1 (stereo not given) | 1 | 14* | 7 | 2 | -1 | 1
NC(=S)Nc1ncc(C(F)(F)F)cc1Cl | 11 | 128* | 1 | -5 | -9 | -1
COc1ccc(Cl)cc1S(=O)(=O)N(C)CC(=O)NCCCn1ccnc1 | 24 | -2 | 6 | 0 | -8 | 0
CCOc1ccc(S(=O)(=O)N2CCOCC2)cc1NC(=O)CN1C(=O)NC(C)(c2ccc(C)cc2)C1=O (stereo not given) | . | . | . | 2 | -3 | .
Cc1c(Cc2ccccc2)c(=O)oc2c(CN(C)C)c(O)c(Cl)cc12 | 20 | 5.7* | -114 | -7 | 2 | 0
Cc1c(Cc2ccccc2)sc(/N=C/c2ccc3ccccc3c2)c1C(N)=O | . | + | -2 | 4 | 16 | 1
O=C(Nc1ccc(OCc2ccccc2)cc1)c1ccccc1 | 3 | 2 | 2 | -7 | -10 | -6
Cc1ccc(C(=O)Cn2nnc(-c3ccccc3)n2)cc1 | -92* | -5 | -4 | 1 | -1 | 0
O=C(COc1ncnc2ccccc12)Nc1ccc(S(=O)(=O)N2CCOCC2)cc1 | -92* | 4 | 0 | -12 | 2 | 0
COc1cccc2c1O/C(=N\O)C(C(=O)Nc1ccc(C)cc1)C2 (stereo not given) | -89* | -3 | 1 | 4 | -4 | 0
